Activity calls are given as the source filed them. No cut-off for these calls is given here.
Tests used:
[1] = Inhibition of bovine liver beta-glucosidase using 10 mM p-nitrophenyl-[…]-D-glucopyranoside as substrate; parameters: species or system Bos taurus
[2] = Inhibition of aspergillus niger alpha-galactosidase using 10 mM p-nitrophenyl-alpha-D-galactopyranoside as substrate
Outline: (§1)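 Enzyme (0.1 U/cm3; A. niger α-galactosidase or bovine liver β-galactosidase) was preincubated with inhibitor for 1 h at 37 °C. Substrate was 10 mM p-nitrophenyl α- or β-D-galactopyranoside in 200 mM sodium acetate, reacted 10 min at 37 °C. The reaction was stopped with 200 mM borate pH 9.8 and released p-nitrophenol read at 420 nm. Ki came from Lineweaver–Burk plots; values are the average of five assays.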

[3] = target: T1, Beta-galactosidase (Bos taurus, UniProt Q58D55); experiment: Inhibition of bovine liver beta-galactosidase using 10 mM p-nitrophenyl-beta-D-galactopyranoside as substrate; outline: as §1
T1 sequence (Q58D55 whole entry): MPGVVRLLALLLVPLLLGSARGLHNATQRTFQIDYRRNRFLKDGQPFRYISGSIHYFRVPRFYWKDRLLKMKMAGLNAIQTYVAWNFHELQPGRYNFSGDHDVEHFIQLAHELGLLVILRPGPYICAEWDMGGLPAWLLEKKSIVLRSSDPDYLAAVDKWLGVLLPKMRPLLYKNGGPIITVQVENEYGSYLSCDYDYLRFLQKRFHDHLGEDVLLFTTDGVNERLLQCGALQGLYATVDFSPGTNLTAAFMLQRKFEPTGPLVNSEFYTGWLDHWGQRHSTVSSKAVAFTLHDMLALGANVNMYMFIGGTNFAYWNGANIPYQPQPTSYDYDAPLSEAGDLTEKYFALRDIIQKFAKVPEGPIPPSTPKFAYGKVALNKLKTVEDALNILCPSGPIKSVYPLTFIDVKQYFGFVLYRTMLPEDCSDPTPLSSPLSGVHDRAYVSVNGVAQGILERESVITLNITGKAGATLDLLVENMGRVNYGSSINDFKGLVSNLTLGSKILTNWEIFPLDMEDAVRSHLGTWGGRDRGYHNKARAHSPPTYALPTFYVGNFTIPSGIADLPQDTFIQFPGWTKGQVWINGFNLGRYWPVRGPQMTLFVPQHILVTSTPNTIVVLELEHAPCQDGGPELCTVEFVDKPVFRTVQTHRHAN

[4] = test system: Oryza sativa; experiment: Inhibition of rice alpha-glucosidase at 1 mM using 10 mM p-nitrophenyl-alpha-D-glucopyranoside as substrate
Outline: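 Rice α-glucosidase (0.1 U cm−3) was preincubated with compound 1 h at 37 °C. Reaction used 10 mM p-nitrophenyl-α-D-glucopyranoside in 100 mM phosphate pH 6.8, 10 min at 37 °C, stopped with 0.1 M Na2CO3. p-Nitrophenol was read at 420 nm. NI means no 50% inhibition at 1 mM. Ki came from Lineweaver–Burk plots. Average of five assays.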

[5] = target: T2, Alpha-mannosidase (Canavalia ensiformis) (UniProt C0HJB3); experiment: Inhibition of jack bean alpha-mannosidase at 1 mM using 10 mM p-nitrophenyl-alpha-D-mannopyranoside as substrate
T2 sequence (whole entry): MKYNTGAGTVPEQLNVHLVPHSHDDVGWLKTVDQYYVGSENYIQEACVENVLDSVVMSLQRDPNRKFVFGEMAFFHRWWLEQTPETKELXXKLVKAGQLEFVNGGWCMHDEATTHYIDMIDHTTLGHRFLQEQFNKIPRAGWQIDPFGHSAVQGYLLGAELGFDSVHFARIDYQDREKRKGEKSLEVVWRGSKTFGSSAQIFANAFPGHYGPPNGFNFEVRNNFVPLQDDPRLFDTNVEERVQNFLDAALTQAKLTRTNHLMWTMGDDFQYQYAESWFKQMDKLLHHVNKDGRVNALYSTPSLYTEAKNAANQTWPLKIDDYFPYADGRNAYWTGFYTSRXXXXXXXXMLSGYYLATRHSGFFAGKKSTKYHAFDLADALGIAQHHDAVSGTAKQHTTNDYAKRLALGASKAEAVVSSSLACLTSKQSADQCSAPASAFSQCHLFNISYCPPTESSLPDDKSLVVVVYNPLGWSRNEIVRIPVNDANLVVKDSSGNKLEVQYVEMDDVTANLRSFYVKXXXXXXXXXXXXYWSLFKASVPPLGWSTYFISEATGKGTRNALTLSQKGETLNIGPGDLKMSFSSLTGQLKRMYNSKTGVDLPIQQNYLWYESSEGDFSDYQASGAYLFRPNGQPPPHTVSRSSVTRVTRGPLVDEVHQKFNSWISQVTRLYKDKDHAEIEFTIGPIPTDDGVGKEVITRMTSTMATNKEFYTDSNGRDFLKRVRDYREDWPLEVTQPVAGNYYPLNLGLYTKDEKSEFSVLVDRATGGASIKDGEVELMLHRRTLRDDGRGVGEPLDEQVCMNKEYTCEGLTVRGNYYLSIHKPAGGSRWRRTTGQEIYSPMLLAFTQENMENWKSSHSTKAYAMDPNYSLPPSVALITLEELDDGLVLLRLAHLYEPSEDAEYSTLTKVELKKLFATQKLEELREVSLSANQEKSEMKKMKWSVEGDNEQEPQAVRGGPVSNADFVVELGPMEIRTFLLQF
Outline: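 Jack bean α-mannosidase (0.1 U/cm3) was preincubated with inhibitor for 1 h at 37 °C. Substrate was 10 mM p-nitrophenyl α-D-mannopyranoside in 100 mM citrate pH 4.5, reacted 10 min at 37 °C. The reaction was stopped with 200 mM borate pH 9.8 and absorbance read at 420 nm. Ki came from Lineweaver–Burk plots; average of five assays. NI means under 50% inhibition at 1 mM.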

[6] = test system: Splenocyte; experiment: Immunostimulating activity in Swiss albino mouse Splenocytes assessed as increase in ConA-induced cell proliferation upto 5 uM after 72 hrs by MTT assay; format: functional, cell-based
Outline: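 Splenocytes (2 × 10^6/well) from Swiss albino mice were treated with Con A (methods give final 10 μg/mL; results give 10 μM), alone or with compound at final 0.5, 1, 2.5 and 5 μM. Incubation was 72 h at 37 °C, 5% CO2, in RPMI with 10% FCS. Readout by MTT, expressed as % of Con A-treated cells (100%); mean ± SEM, n = 5.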

[7] = Cytotoxicity against Swiss albino mouse Splenocytes assessed as cell proliferation at 0.5 to 5 uM after 72 hrs by MTT assay; format: cell-based; details: splenocyte
Outline: (§2)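 Swiss albino mouse splenocytes (2 × 10^6 cells/well) were treated with Con A alone or with test samples at final 0.5, 1, 2.5 and 5 μM. Con A is given as final 10 μg/mL in methods and 10 μM in text. Cells were held 72 h at 37 °C, 5% CO2, in RPMI with 10% FCS, then read by MTT. Values are % of Con A-treated cells (100%), mean ± SEM, n = 5.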

[8] = test system: Splenocyte; experiment: Immunostimulating activity in Swiss albino mouse Splenocytes assessed as decrease in ConA-induced IL-4 secretion at 5 uM by ELISA; format: functional
[9] = test system: Splenocyte; experiment: Immunostimulating activity in Swiss albino mouse Splenocytes assessed as increase in IL-6 secretion at 5 uM by ELISA in presence of 10 uM ConA relative to control; format: functional
Outline: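 Supernatants came from splenocytes (2 × 10^6/well) treated with Con A 10 μM plus compound at 5 μM. IL-6 was measured by ELISA: samples 2 h at 37 °C, biotinylated antibody 1 h, then streptavidin–HRP and substrate developed in the dark. Read at 550 nm with 450 nm correction and quantified from an IL-6 standard curve; mean ± SEM, n = 5.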

[10] = test system: Splenocyte; experiment: Immunostimulating activity in Swiss albino mouse Splenocytes assessed as increase in ConA-induced IFN-gamma secretion at 5 uM by ELISA; format: functional, cell-based
Outline: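 Splenocyte supernatants (2 × 10^6 cells/well) were collected after 24 h stimulation with Con A 10 μM alone or with compound at 5 μM. Unstimulated cells served as control. IFN-γ was quantified by sandwich ELISA; mean ± SEM, n = 5.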

[11] = test system: Splenocyte; experiment: Immunostimulating activity in Swiss albino mouse Splenocytes assessed as ConA-induced cell proliferation > 5 uM after 72 hrs by MTT assay; format: functional, cell-based
[12] = Inhibition of rice alpha-glucosidase using 10 mM p-nitrophenyl-alpha-D-glucopyranoside as substrate; parameters: species or system Oryza sativa
Outline: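 Rice α-glucosidase (0.1 U cm−3) was preincubated with compound 1 h at 37 °C. Reaction used 10 mM p-nitrophenyl-α-D-glucopyranoside in 100 mM phosphate pH 6.8, 10 min at 37 °C, stopped with 0.1 M Na2CO3. p-Nitrophenol was read at 420 nm. Ki came from Lineweaver–Burk plots. Average of five assays.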

[13] = test system: Aspergillus niger; experiment: Inhibition of aspergillus niger alpha-galactosidase at 1 mM using 10 mM p-nitrophenyl-alpha-D-galactopyranoside as substrate
Outline: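 Galactosidase (0.1 U cm−3) was preincubated with compound 1 h at 37 °C. Reaction used 10 mM p-nitrophenyl-α- or β-D-galactopyranoside in 200 mM sodium acetate, 10 min at 37 °C, stopped with 200 mM borate pH 9.8. Read at 420 nm. NI means no 50% inhibition at 1 mM. Five assays averaged.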

[14] = target: T3, Alpha-mannosidase (Canavalia ensiformis, UniProt C0HJB3); experiment: Inhibition of jack bean alpha-mannosidase using 10 mM p-nitrophenyl-alpha-D-mannopyranoside as substrate
T3 sequence (C0HJB3 whole entry): T2 sequence (whole entry)
Outline: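 Jack bean α-mannosidase (0.1 U cm−3) was preincubated with compound 1 h at 37 °C. Reaction used 10 mM p-nitrophenyl-α-D-mannopyranoside in 100 mM citrate pH 4.5, 10 min at 37 °C, stopped with 200 mM borate pH 9.8. Read at 420 nm. IC50 and Ki were determined, Ki from Lineweaver–Burk double-reciprocal plots. Mean of five assays.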

[15] = test system: Splenocyte; experiment: Immunostimulating activity in Swiss albino mouse Splenocytes assessed as increase in ConA-induced cell proliferation upto 2.5 uM after 72 hrs by MTT assay; format: functional, cell-based; outline: as §2
[16] = test system: Splenocyte; experiment: Immunostimulating activity in Swiss albino mouse Splenocytes assessed as decrease in ConA-induced IL-4 secretion at 2.5 uM by ELISA; format: functional
Outline: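 Supernatants came from Con A-stimulated splenocytes (2 × 10^6 cells/well) with compound at 2.5 or 5 μM. They were spun 2000g for 5 min and stored at −70 °C. IL-4 was measured by ELISA: sample 2 h at 37 °C, then peroxidase conjugate 1 h, substrate developed in the dark. Absorbance was read at 550 nm with 450 nm correction and quantified from an IL-4 standard curve. n = 5.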

[17] = test system: Splenocyte; experiment: Immunostimulating activity in Swiss albino mouse Splenocytes assessed as increase in IL-6 secretion at 2.5 uM by ELISA in presence of 10 uM ConA relative to control; format: functional
Outline: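 Splenocytes (2 × 10^6 cells/well) were stimulated with 10 μM Con A plus compound (2.5 or 5 μM). Supernatant IL-6 was measured by sandwich ELISA: sample 2 h at 37 °C, biotinylated antibody 1 h, streptavidin–HRP, then substrate in the dark. Absorbance was read at 550 nm with 450 nm correction against an IL-6 standard curve. Mean ± SEM, n = 5.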

[18] = test system: Splenocyte; experiment: Immunostimulating activity in Swiss albino mouse Splenocytes assessed as increase in ConA-induced IFN-gamma secretion at 2.5 uM by ELISA; format: functional, cell-based
Outline: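 IFN-γ was measured by ELISA in supernatants of splenocytes (2 × 10^6 cells/well). Cells were unstimulated, stimulated with Con A (10 μM), or given Con A plus compound (2.5 or 5 μM) for 24 h. Mean ± SEM, n = 5.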

SMILES	IC50 [14]	Ki [14]	IC50 [1]	Ki [1]	IC50 [2]	Ki [2]	IC50 [3]	Ki [3]	inhibition [4]	inhibition [5]	Activity [6]	Activity [7]	inhibition at 5 µM [8]	fold change (FC) [9]	Activity [10]	Activity [11]	Activity [15]	inhibition at 2.5 µM [16]	fold change (FC) [17]	Activity [18]	further results
OC[C@]12CCCN1C[C@H](O)[C@@H](O)[C@@H]2O			116 µM	95 µM	0.13 µM	0.09 µM	3.6 µM	1.5 µM	< 50%	< 50%	Active	Non-toxic	31%	4.1	Active	inactive					
OC[C@@]12CCCN1C[C@H](O)[C@@H](O)[C@@H]2O			202 µM	102 µM	0.24 µM	0.54 µM	2.3 µM	1 µM	< 50%	< 50%	Active	Non-toxic	34%	4.4	Active	inactive					
OCCN1C[C@H](O)[C@@H](O)[C@H](O)[C@H]1CO [MIGLITOL]			342 µM	32 µM			200 µM	100 µM		< 50%											IC50 [12]: 0.1 µM; Ki [12]: 0.06 µM; inhibition [13]: < 50%
OC[C@@]12CCCN1C[C@@H](O)[C@@H](O)[C@@H]2O			156 µM	86 µM	0.63 µM	0.44 µM	1.2 µM	0.5 µM	< 50%	< 50%	Active	Non-toxic	31%	3.7	Active	inactive					

Second part, led by results:

IC50 [14]	Ki [14]	SMILES	IC50 [1]	Ki [1]	IC50 [2]	Ki [2]	IC50 [3]	Ki [3]	inhibition [4]	inhibition [5]	Activity [6]	Activity [7]	inhibition at 5 µM [8]	fold change (FC) [9]	Activity [10]	Activity [11]	Activity [15]	inhibition at 2.5 µM [16]	fold change (FC) [17]	Activity [18]	further results
0.075 µM	0.043 µM	O=C1CC[C@@]2(CO)[C@@H](O)[C@H](O)[C@@H](O)CN12	39 µM	19 µM	130 µM	14 µM	5.6 µM	2.4 µM	< 50%			Non-toxic				inactive	Active	47%	9	Active	
1.3 µM	0.9 µM	O=C1CC[C@@]2(CO)[C@@H](O)[C@H](O)[C@H](O)CN12	46 µM	24 µM	630 µM	68 µM	7.2 µM	3.1 µM	< 50%			Non-toxic				inactive	Active	34%	8.2	Active	

Source: ChEMBL document CHEMBL3621047, “Quaternary Indolizidine and Indolizidone Iminosugars as Potential Immunostimulating and Glycosidase Inhibitory Agents: Synthesis, Conformational Analysis, Biological Activity, and Molecular Docking Study” (J Med Chem, 2015)
